Calls of active or inactive are those of the source. No cut-off for these calls is given here.
How the values were obtained:
Cannabinoid receptor 2 [1] = molecular target: T1, Cannabinoid receptor 2 (Homo sapiens, UniProt P34972); test: Displacement of [3H]CP-55940 from human recombinant CB2 receptor expressed in HEK cells; format: cell-based, HEK293; conditions: read-out: Ki
Cannabinoid receptor 2 [2] = molecular target: T1, Cannabinoid receptor 2; test: Agonist activity at human recombinant CB2 receptor expressed in HEK cells assessed as calcium mobilization by FLIPR relative to CP-55940; format: functional, cell-based; conditions: HEK293
Method in brief: (§1)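 HEK cells stably coexpressing human CB2 and chimeric Gαq/o5 protein, seeded 75,000/well one day before; no-wash calcium dye.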

Rattus norvegicus [3] = organism: Rattus norvegicus; test: Antiinflammatory activity against rat CFA-induced chronic inflammatory thermal hyperalgesia model assessed as effect on paw withdrawal latency; format: functional, organism-based
Method in brief: (§2)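 Rats given 150 µL of 50% CFA in PBS into right hind plantar paw; thermal hyperalgesia tested 48 h later. Compound in 5% DMSO/95% PEG; PWL read 30 min post dose in ipsilateral and contralateral paws, 3 trials ~5 min apart, mean of two shortest latencies. n = 6 per dose; compared against vehicle. Antagonist pretreatment group included.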

Cannabinoid receptor 2 [4] = molecular target: T1, Cannabinoid receptor 2; test: Agonist activity at human recombinant CB2 receptor expressed in HEK cells assessed as calcium mobilization by FLIPR; format: functional, cell-based, HEK293; method in brief: as §1
Rattus norvegicus [5] = organism: Rattus norvegicus; test: Antiinflammatory activity against CB2 receptor antagonist SR-144528-pretreated rat CFA-induced chronic inflammatory thermal hyperalgesia model assessed as effect on paw withdrawal latency; format: functional, organism-based; method in brief: as §2
Cannabinoid receptor 1 = Cannabinoid receptor 1 (Homo sapiens, UniProt P21554); test: Displacement of [3H]CP-55940 from human recombinant CB1 receptor expressed in HEK cells; format: cell-based, HEK293; conditions: read-out: Ki
Homo sapiens = organism: Homo sapiens; test: Selectivity for human recombinant CB2 receptor over human recombinant CB1 receptor
Method in brief: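 Ki ratio from [3H]CP-55940 (0.5 nM) competition binding: human CB1 membranes from stably expressing […] cells versus human CB2 membranes from stably expressing HEK cells. Tris-HCl pH 7.4 buffer with EDTA, MgCl2, BSA; 90 min at 30 °C; filtration counting; nonspecific with 10 µM unlabeled ligand; ≥3 experiments in duplicate.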

Rattus norvegicus [6] = organism: Rattus norvegicus; test: Antiinflammatory activity against CB1 receptor antagonist SR-141716A-pretreated rat CFA-induced chronic inflammatory thermal hyperalgesia model assessed as effect on paw withdrawal latency; format: functional, organism-based
Method in brief: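 Rats received 150 µL of 50% CFA in PBS into the right hind plantar paw. Thermal hyperalgesia was tested 48 h later after antagonist pretreatment, dosing in 5% DMSO/95% PEG vehicle, n = 6 per dose. Paw withdrawal latency was measured 30 min post-dose in the ipsilateral and contralateral paws, with 3 trials about 5 min apart. The value is the mean of the two shortest latencies, compared with vehicle.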

Chain of Cannabinoid receptor 1 (P21554 whole entry): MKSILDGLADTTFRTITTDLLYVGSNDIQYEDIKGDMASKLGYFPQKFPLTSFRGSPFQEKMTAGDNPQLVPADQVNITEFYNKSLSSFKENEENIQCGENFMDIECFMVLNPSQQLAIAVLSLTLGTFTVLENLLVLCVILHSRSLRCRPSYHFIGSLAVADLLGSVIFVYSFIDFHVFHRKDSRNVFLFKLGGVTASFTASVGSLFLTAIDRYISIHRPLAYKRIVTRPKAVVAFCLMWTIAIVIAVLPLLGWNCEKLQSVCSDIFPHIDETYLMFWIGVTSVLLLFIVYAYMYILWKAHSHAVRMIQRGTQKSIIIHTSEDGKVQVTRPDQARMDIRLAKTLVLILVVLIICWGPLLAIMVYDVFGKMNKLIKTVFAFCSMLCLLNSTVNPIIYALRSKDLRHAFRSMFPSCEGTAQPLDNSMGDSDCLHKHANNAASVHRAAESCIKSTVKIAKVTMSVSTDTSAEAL
T1 sequence (P34972 whole entry): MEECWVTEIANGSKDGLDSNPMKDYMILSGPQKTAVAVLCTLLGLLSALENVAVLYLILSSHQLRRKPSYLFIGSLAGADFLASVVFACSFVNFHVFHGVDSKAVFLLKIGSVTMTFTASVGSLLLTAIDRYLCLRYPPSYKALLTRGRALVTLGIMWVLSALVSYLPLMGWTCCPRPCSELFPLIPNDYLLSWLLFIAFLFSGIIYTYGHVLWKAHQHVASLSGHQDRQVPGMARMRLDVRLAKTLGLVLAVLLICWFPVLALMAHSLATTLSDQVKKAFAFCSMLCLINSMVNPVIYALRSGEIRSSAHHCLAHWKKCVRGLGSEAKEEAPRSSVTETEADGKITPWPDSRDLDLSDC

SMILES	Ki (Cannabinoid receptor 2 [1]) [µM]	Activity (Cannabinoid receptor 2 [2]) [%]	Activity (Rattus norvegicus [3])	EC50 (Cannabinoid receptor 2 [4]) [µM]	Activity (Rattus norvegicus [5])	Ki (Cannabinoid receptor 1) [µM]	Ratio Ki (Homo sapiens)	Activity (Rattus norvegicus [6])
CC1(C)C(C(=O)c2cn(CC3CCOCC3)c3cccc(O)c23)C1(C)C	0.0039	94	Dose-dependent effect	0.064	–	–	–	–
CC1(C)C(C(=O)c2cn(CCN3CCOCC3)c3ccccc23)C1(C)C	0.0044	71	Active	0.014	–	–	–	–
Cc1ccc(Cn2nc(C(=O)NC3C(C)(C)C4CC[C@@]3(C)C4)cc2-c2ccc(Cl)c(C)c2)cc1 (stereo not given in full)	–	–	–	–	inactive	–	–	–
CC1(C)C(C(=O)c2cn(CC3CCOCC3)c3ccc(F)cc23)C1(C)C	0.0016	88	–	0.022	–	1.21	756	–
CC1(C)C(C(=O)c2cn(CC3CCOCC3)c3ccc(Cl)cc23)C1(C)C	0.003	69	–	0.092	–	0.512	171	–
CC1(C)C(C(=O)c2cn(CC3CCOCC3)c3ccc(CO)cc23)C1(C)C	0.113	53	–	0.073	–	> 10	> 88	–
Cc1c(C(=O)NN2CCCCC2)nn(-c2ccc(Cl)cc2Cl)c1-c1ccc(Cl)cc1	–	–	–	–	–	–	–	Active
CC1(C)C(C(=O)c2cn(CC3CCOCC3)c3cc(-c4ccccc4)ccc23)C1(C)C	0.00041	–	inactive	> 10	–	0.228	556	–
CC1(C)C(C(=O)c2cn(CC3CCOCC3)c3ccc(Br)cc23)C1(C)C	0.0066	54	–	0.28	–	1.93	292	–
COc1cccc2c1c(C(=O)C1C(C)(C)C1(C)C)cn2CC1CCOCC1	0.0033	37	–	0.081	–	1.09	330	–

— ChEMBL document CHEMBL1144013, “Indol-3-yl-tetramethylcyclopropyl ketones: effects of indole ring substitution on CB2 cannabinoid receptor activity” (J Med Chem, 2008)
